# Measurements gathered from unrelated publications.
# Protocols differ between the studies behind these lines.
# Effect on: metabolic stability
# Species: human
SMILES,test system,setting,endpoint,result
NCCOCC(=O)N1CCCC(C(=O)NCc2nc(-c3ccc(-c4ccc(F)cc4)cc3)cs2)C1 (stereo not shown),liver microsomes,,scaled CLint,< 4.3 mL/min/kg
O=c1[nH]c2ccccc2n1C1CCN(CCCC(c2ccc(F)cc2)c2ccc(F)cc2)CC1,liver microsomes,100 ng/mL,microsomal CLint,3.4 µL/min/mg
Cc1[nH]c(C)c(S(=O)(=O)Nc2ccc(S(F)(F)(F)(F)F)cc2)c1C(=O)N1CCC(F)(F)C1,liver microsomes,,microsomal CLint,26 µL/min/mg
C[C@]12CC[C@H]3[C@@H](CCC4=CC(=O)CC[C@@]43C)[C@@H]1CC[C@@H]2O,liver microsomes,pH 7.4,scaled CLint,125 mL/min/kg
C[C@]12CC[C@H]3[C@@H](CCC4=CC(=O)CC[C@@]43C)[C@@H]1CC[C@@H]2O,liver microsomes,,microsomal CLint,63.9 µL/min/mg
Cc1[nH]c(C)c(S(=O)(=O)Nc2ccc(S(F)(F)(F)(F)F)c(Cl)c2)c1C(=O)N1CCC(F)(F)C1,liver microsomes,,microsomal CLint,53.1 µL/min/mg
CC1(C)NC(=O)N(c2cc(Cl)c(F)c(C(F)(F)F)c2)C1=O,liver microsomes,,microsomal CLint,< 7 µL/min/mg
CC(C)CC(=O)OC[C@H]1O[C@@](C#N)(c2ccc3c(N)ncnn23)[C@H](O)[C@@H]1O,hepatocytes,,hepatocyte CLint,> 318 µL/min/10⁶ cells
CC1(C)NC(=O)N(c2ccc(F)c(C(F)(F)F)c2F)C1=O,liver microsomes,,microsomal CLint,< 7 µL/min/mg
O=C1CCC(N2Cc3c(ccc4c3OCC43CCN(Cc4ccccc4)CC3)C2=O)C(=O)N1 (stereo not shown),liver microsomes,1 µM,scaled CLint,20.9 mL/min/kg
